ChEMBL document CHEMBL1137056, “Synthesis of fluorinated analogues of SJG-136 and their DNA-binding potential” (Bioorg Med Chem Lett, 2004)

Assays:
Format in all cases: functional
[1] = species: Bos taurus; test: Increase in melting point temperature after 36 hr of incubation [1:5] as measurement of DNA binding affinity using calf thymus DNA
Summary of the method: (§1)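 Thermal denaturation of calf thymus DNA, 100 µM DNA with 20 µM ligand (1:5 ligand:DNA molar ratio). Buffer was aqueous 10 mM sodium phosphate with 1 mM EDTA, pH 7.00. Mixtures were incubated at 37°C for the stated time, then the shift in helix melting temperature versus DNA alone was recorded. DNA-only Tm is the mean of 10 determinations.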

[2] = species: Bos taurus; test: Increase in melting point temperature after 0h of incubation [1:5 ratio] as measurement of DNA binding affinity using calf thymus DNA; summary of the method: as §1
[3] = species: Bos taurus; test: Increase in melting point temperature after 18 hr of incubation [1:5] as measurement of DNA binding affinity using calf thymus DNA; summary of the method: as §1

| SMILES | ΔTm [1] | ΔTm [2] | ΔTm [3] |
| --- | --- | --- | --- |
| COc1cc2c(cc1OCCCOc1cc3c(cc1OC)C(=O)N1CC(=C(F)F)C[C@H]1C=N3)N=C[C@@H]1CC(=C(F)F)CN1C2=O | 24.9 °C | 20.8 °C | 24.6 °C |
| COc1cc2c(cc1O)N=C[C@@H]1CCCN1C2=O | 0.7 °C | 0.3 °C | 0.7 °C |
| COc1cc2c(cc1OCCCCOc1cc3c(cc1OC)C(=O)N1CC(=C(F)F)C[C@H]1C=N3)N=C[C@@H]1CC(=C(F)F)CN1C2=O | 6.5 °C | 2.1 °C | 5.2 °C |
| C=C1C[C@H]2C=Nc3cc(OCCCOc4cc5c(cc4OC)C(=O)N4CC(=C)C[C@H]4C=N5)c(OC)cc3C(=O)N2C1 |  | 25.7 °C | 33.6 °C |
| COc1cc2c(cc1OCCCOc1cc3c(cc1OC)C(=O)N1CCC[C@H]1C=N3)N=C[C@@H]1CCCN1C2=O | 15.7 °C | 10.2 °C | 15.1 °C |
| COc1cc2c(cc1O)N=C[C@@H]1CC(=C(F)F)CN1C2=O | 2.2 °C | 1 °C | 1.7 °C |
| COc1cc2c(cc1OCCCCCOc1cc3c(cc1OC)C(=O)N1CC(=C(F)F)C[C@H]1C=N3)N=C[C@@H]1CC(=C(F)F)CN1C2=O | 21.3 °C | 16.2 °C | 19.2 °C |
